Reference: ChEMBL document CHEMBL1212813, “alpha-Amino-3-hydroxy-5-methyl-4-isoxazolepropionic acid (AMPA) antagonists: from bench to bedside” (J Med Chem, 2010)

Tests used:
Mus musculus [1] = experiment: Anticonvulsant activity in po dosed mouse assessed as inhibition of MES-induced tonic seizures; format: functional
Procedure, shortened: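 Mice were dosed orally 2 h before maximal electroshock. The read-out was protection from tonic convulsions, and an ED50 was derived.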

[2] = Displacement of [3H]AMPA from AMPA receptor in rat cortical membrane; format: cell membranes
[3] = Displacement of [3H]kainate from kainate receptor in rat cortical membrane; format: cell membranes
Glutamate NMDA receptor [4] = experiment: Inhibition of NMDA receptor glutamate site from rat cortical membrane
Glutamate NMDA receptor [5] = experiment: Inhibition of NMDA receptor glycine site from rat cortical membrane
Rattus norvegicus [6] = experiment: Neuroprotective effect against middle cerebral artery occlusion-induced focal cerebral ischemia in iv dosed spontaneously hypertensive rat brain after 1 to 5 hrs of occlusion; format: functional
Rattus norvegicus [7] = experiment: Anticonvulsant activity in ip dosed rat assessed as inhibition of MES-induced tonic seizures; format: functional
[8] = Antagonist activity at AMPA receptor in rat cortical membrane assessed as inhibition of AMPA-induced membrane current; format: functional, cell membranes
Mus musculus [9] = experiment: Anticonvulsant activity in ip dosed DBA2 mouse assessed as inhibition of sound-induced clonic seizures; format: functional
Rattus norvegicus [10] = organism: Rattus norvegicus; experiment: Selectivity ratio IC50 for rat AMPA receptor to IC50 rat kainate receptor
Rattus norvegicus [11] = experiment: Neuroprotective effect against middle cerebral artery occlusion-induced focal cerebral ischemia in iv dosed spontaneously hypertensive rat; format: functional
[12] = Antagonist activity at AMPA receptor in rat cortical membrane assessed as inhibition of AMPA-induced calcium accumulation; format: functional, cell membranes
Mus musculus [13] = experiment: Anticonvulsant activity in po dosed mouse assessed as inhibition of PTZ-induced seizures; format: functional
Homo sapiens [14] = organism: Homo sapiens; experiment: Antiepileptic activity in human patient assessed as reduction in refractory partial seizures; format: functional; parameters: scale not given: the % may be the effect or the level left
Meriones unguiculatus [15] = organism: Meriones unguiculatus; experiment: Neuroprotective activity against middle cerebral artery occlusion-induced focal cerebral ischemia in Mongolian gerbils assessed survival of hippocampal CA1 neurons; format: functional
Meriones unguiculatus [16] = experiment: Neuroprotective activity against middle cerebral artery occlusion-induced focal cerebral ischemia in Mongolian gerbils assessed as reduction in infarct volume at 6 mg/kg, iv bid; format: functional; parameters: scale not given: the % may be the effect or the level left
Homo sapiens [17] = organism: Homo sapiens; experiment: Toxicity in human assessed as ataxia; format: organism-based; conditions: in vivo
Homo sapiens [18] = organism: Homo sapiens; experiment: Toxicity in human assessed as dizziness; format: organism-based; conditions: in vivo
[19] = target: Glutamate receptor ionotropic, kainate 1 (Homo sapiens) (UniProt P39086); experiment: Binding affinity to GluR5
Sequence of Glutamate receptor ionotropic, kainate 1 (Homo sapiens) (P39086 whole entry): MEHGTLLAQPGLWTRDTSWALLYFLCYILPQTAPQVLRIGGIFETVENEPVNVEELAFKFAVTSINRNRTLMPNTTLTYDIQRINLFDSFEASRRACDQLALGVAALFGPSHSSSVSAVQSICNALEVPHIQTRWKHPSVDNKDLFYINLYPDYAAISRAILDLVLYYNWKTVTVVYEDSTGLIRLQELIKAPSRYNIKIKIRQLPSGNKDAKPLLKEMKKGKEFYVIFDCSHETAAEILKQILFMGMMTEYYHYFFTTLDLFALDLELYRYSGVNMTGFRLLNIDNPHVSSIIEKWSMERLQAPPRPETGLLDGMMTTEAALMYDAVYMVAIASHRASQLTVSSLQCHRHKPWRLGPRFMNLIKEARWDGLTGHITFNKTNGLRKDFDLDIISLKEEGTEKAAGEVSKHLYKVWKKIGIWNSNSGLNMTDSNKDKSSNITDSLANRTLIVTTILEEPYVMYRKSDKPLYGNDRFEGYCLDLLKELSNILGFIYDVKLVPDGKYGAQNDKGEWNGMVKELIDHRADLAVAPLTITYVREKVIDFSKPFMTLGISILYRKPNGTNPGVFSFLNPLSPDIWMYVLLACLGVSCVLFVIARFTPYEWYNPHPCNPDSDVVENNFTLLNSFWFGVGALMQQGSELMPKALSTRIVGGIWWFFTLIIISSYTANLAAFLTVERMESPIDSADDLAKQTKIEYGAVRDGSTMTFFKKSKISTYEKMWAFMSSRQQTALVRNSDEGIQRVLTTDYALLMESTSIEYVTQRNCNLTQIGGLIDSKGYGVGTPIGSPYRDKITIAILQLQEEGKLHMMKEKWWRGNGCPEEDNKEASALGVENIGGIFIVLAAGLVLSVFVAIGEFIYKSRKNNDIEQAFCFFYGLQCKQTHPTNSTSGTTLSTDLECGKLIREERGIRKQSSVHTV

[20] = target: T1, Glutamate receptor ionotropic, kainate 2 (Homo sapiens, UniProt Q13002); experiment: Binding affinity to GluR6
T1 sequence (Q13002 whole entry): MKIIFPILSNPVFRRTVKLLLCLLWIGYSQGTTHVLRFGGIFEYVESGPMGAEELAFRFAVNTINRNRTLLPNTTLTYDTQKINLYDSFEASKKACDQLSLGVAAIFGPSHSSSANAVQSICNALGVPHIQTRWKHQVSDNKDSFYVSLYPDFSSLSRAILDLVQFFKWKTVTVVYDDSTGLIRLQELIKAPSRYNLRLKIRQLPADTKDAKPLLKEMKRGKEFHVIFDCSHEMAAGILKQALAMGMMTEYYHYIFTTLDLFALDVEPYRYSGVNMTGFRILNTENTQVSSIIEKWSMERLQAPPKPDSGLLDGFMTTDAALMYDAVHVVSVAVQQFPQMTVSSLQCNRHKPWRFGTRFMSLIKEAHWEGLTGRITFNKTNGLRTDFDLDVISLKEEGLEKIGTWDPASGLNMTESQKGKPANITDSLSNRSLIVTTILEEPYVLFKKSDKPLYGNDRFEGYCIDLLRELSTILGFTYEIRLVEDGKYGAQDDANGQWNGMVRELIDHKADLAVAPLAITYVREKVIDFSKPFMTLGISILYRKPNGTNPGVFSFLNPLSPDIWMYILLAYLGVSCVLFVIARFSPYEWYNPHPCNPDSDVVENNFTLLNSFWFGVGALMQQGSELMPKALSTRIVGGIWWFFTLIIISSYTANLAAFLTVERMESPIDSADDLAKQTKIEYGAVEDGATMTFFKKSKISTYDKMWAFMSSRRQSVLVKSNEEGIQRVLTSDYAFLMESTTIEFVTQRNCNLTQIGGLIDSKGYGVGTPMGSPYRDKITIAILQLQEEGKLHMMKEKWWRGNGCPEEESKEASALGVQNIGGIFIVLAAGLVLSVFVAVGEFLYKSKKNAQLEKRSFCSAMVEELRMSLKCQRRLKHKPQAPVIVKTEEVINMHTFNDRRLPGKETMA

[21] = target: Glutamate receptor ionotropic, kainate 3 (Homo sapiens, UniProt Q13003); experiment: Binding affinity to GluR7
Sequence of Glutamate receptor ionotropic, kainate 3 (Q13003 whole entry): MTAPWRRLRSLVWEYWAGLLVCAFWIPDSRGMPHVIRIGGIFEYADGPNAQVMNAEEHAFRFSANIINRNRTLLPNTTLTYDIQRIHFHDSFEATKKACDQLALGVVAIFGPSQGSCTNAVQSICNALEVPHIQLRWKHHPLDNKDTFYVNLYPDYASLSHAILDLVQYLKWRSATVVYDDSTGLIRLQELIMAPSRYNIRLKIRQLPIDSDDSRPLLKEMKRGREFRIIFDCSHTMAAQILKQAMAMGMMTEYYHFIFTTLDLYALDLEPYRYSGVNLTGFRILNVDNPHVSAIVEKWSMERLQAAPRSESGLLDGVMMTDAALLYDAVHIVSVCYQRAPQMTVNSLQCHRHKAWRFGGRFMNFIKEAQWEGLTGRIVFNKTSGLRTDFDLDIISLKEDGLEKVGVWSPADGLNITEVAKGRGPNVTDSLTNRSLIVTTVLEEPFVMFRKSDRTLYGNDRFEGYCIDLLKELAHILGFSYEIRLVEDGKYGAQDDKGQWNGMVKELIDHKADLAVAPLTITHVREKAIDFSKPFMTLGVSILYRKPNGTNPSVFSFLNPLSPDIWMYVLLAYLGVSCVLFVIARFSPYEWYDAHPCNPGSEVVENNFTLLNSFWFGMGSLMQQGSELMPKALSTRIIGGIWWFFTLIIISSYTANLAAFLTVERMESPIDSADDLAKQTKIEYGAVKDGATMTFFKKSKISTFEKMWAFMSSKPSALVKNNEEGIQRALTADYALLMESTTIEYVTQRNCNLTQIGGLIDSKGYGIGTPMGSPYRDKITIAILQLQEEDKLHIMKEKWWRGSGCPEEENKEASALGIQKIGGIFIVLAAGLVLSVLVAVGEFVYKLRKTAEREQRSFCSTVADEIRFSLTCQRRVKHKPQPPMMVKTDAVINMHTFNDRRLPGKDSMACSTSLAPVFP

Mus musculus [22] = experiment: Anticonvulsant activity in ip dosed mouse assessed as inhibition of MES-induced tonic seizures; format: functional
Meriones unguiculatus [23] = organism: Meriones unguiculatus; experiment: Neuroprotective activity against middle cerebral artery occlusion-induced focal cerebral ischemia in Mongolian gerbils assessed as reduction in infarct volume in cortex; format: functional; parameters: scale not given: the % may be the effect or the level left
Meriones unguiculatus [24] = organism: Meriones unguiculatus; experiment: Neuroprotective activity against middle cerebral artery occlusion-induced focal cerebral ischemia in Mongolian gerbils assessed as reduction in infarct volume in hemesphere; format: functional; parameters: scale not given: the % may be the effect or the level left
Felis catus [25] = organism: Felis catus; experiment: Neuroprotective activity against middle cerebral artery occlusion-induced focal cerebral ischemia in cat assessed as reduction in infarct volume in hemesphere; format: functional; parameters: scale not given: the % may be the effect or the level left
Felis catus [26] = organism: Felis catus; experiment: Neuroprotective activity against middle cerebral artery occlusion-induced focal cerebral ischemia in cat assessed as reduction in infarct volume in cortex; format: functional; parameters: scale not given: the % may be the effect or the level left
Homo sapiens [27] = organism: Homo sapiens; experiment: Toxicity in human assessed as occurance of systemic allodynia; format: organism-based; conditions: in vivo
Homo sapiens [28] = organism: Homo sapiens; experiment: Toxicity in human assessed as hazy vision; format: organism-based; conditions: in vivo
Homo sapiens [29] = organism: Homo sapiens; experiment: Toxicity in human assessed as sedation; format: organism-based; conditions: in vivo
[30] = target: T1, Glutamate receptor ionotropic, kainate 2; conditions: 10 uM
Rattus norvegicus [31] = experiment: Neuroprotective effect against middle cerebral artery occlusion-induced focal cerebral ischemia in spontaneously hypertensive rat at 20 mg/kg, iv after 3 hrs of occlusion; format: functional
Rattus norvegicus [32] = experiment: Neuroprotective effect against middle cerebral artery occlusion-induced focal cerebral ischemia in spontaneously hypertensive rat at 20 mg/kg, iv after 2 hrs of occlusion; format: functional
Rattus norvegicus [33] = experiment: […] effect against middle cerebral artery occlusion-induced focal cerebral ischemia in spontaneously hypertensive rat assessed as reduction in infarct volume at 20 mg/kg, iv after 2 hrs of occlusion; format: functional; parameters: scale not given: the % may be the effect or the level left
[34] = target: T2, Solute carrier family 22 member 6 (Homo sapiens, UniProt Q4U2R8); experiment: Inhibition of human OAT1
T2 sequence (Q4U2R8 whole entry): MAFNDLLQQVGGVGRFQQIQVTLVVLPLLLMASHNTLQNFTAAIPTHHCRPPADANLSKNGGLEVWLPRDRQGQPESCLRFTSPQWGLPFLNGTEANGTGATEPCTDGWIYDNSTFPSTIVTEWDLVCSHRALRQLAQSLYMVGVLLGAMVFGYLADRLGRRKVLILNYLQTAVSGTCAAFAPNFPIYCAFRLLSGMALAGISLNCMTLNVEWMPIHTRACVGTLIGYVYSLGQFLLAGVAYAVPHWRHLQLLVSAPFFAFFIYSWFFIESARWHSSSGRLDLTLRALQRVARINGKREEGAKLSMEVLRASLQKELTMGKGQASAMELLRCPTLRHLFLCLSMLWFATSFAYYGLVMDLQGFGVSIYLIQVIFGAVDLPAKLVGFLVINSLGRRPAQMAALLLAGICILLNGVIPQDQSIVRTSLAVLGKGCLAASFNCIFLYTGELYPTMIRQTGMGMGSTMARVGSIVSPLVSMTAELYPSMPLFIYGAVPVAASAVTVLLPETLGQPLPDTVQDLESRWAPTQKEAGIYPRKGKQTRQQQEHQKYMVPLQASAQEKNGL

[35] = target: T3, Organic anion transporter 3 (Homo sapiens, UniProt Q8TCC7); experiment: Inhibition of human OAT3
T3 sequence (Q8TCC7 whole entry): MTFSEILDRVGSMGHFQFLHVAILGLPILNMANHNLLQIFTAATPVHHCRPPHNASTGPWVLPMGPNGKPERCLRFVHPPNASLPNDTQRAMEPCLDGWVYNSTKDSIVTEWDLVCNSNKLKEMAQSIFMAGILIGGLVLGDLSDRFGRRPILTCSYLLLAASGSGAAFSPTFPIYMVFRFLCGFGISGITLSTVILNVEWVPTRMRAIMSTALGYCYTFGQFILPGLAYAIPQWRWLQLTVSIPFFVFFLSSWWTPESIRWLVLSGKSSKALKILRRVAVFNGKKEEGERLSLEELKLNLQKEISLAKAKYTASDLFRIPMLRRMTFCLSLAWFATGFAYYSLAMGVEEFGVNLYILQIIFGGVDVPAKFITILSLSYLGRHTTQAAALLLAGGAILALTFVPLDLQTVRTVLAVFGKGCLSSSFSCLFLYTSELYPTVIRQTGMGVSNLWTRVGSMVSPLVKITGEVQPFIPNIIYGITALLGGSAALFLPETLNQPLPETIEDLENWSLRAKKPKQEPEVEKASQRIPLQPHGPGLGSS

[36] = target: T4, Solute carrier family 22 member 11 (Homo sapiens, UniProt Q9NSA0); experiment: Inhibition of human OAT4
T4 sequence (Q9NSA0 whole entry): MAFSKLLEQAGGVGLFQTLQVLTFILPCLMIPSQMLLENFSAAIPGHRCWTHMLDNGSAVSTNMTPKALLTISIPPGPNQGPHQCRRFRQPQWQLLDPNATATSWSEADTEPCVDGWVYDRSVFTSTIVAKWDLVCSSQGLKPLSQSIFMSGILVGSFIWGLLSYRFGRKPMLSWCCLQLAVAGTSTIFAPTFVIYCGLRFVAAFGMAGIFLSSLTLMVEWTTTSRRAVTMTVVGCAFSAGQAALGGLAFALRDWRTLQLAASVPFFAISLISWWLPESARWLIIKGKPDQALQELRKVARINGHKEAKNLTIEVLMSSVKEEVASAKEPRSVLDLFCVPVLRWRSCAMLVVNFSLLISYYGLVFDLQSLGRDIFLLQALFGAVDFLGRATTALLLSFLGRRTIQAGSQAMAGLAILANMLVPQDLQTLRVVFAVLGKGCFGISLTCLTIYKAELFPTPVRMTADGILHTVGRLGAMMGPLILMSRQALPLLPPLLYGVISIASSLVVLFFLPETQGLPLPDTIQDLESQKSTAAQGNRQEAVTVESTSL

Nc1ccncc1 [DALFAMPRIDINE]
ED50 (Mus musculus [1]): 8.4 mg/kg

O=c1[nH]c2cc([N+](=O)[O-])c([N+](=O)[O-])cc2[nH]c1=O [DNQX]
IC50 [2]: 0.5 µM
IC50 [3]: 2 µM
IC50 (Glutamate NMDA receptor [4]): 40 µM
IC50 (Glutamate NMDA receptor [5]): 9.5 µM

O=c1[nH]c2cc(C(F)(F)F)c(N3CCOCC3)cc2n(CP(=O)(O)O)c1=O [FANAPANEL]
IC50 [2]: 0.12 µM
IC50 [3]: 2.5 µM
IC50 (Glutamate NMDA receptor [4]): 2.8 µM
IC50 (Glutamate NMDA receptor [5]): 5.15 µM
Activity (Rattus norvegicus [6]): 19%
ED50 (Rattus norvegicus [7]): 13 mg/kg

CN(C)CCOc1ccccc1-c1nc(-c2ccccc2)no1 [IRAMPANEL]
IC50 [8]: 8.5 µM
ED50 (Mus musculus [9]): 23.4 mg/kg

O=C(O)CCS [MERCAPTOPROPIONIC ACID]
ED50 (Mus musculus [1]): 17.1 mg/kg

NS(=O)(=O)c1cccc2c1c([N+](=O)[O-])cc1nc(O)c(O)nc12 [NBQX]
IC50 [2]: 0.15 µM
IC50 [3]: 4.8 µM
IC50 (Glutamate NMDA receptor [4]): > 90 µM
IC50 (Glutamate NMDA receptor [5]): > 100 µM
Ratio IC50 (Rattus norvegicus [10]): > 30
Activity (Rattus norvegicus [11]): 30%
ED50 (Mus musculus [9]): 27.8 mg/kg

CN1CCC[C@H]1c1cccnc1 [NICOTINE]
ED50 (Mus musculus [1]): 22.7 mg/kg

C1CCc2nnnn2CC1 [PENTYLENETETRAZOL]
ED50 (Mus musculus [1]): 16.8 mg/kg

N#Cc1ccccc1-c1cc(-c2ccccn2)cn(-c2ccccc2)c1=O [PERAMPANEL]
ED50 (Mus musculus [9]): 0.47 mg/kg
ED50 (Mus musculus [1]): 1.6 mg/kg
IC50 [12]: 0.093 µM
ED50 (Mus musculus [13]): 0.94 mg/kg
Activity (Homo sapiens [14]): 40%

O=C1C[C@@H]2OCC=C3CN4CC[C@]56c7ccccc7N1[C@H]5[C@H]2[C@H]3C[C@H]46 [STRYCHNINE]
ED50 (Mus musculus [1]): 17.4 mg/kg

CC(=O)N1N=C(c2ccc(N)cc2)c2cc3c(cc2C[C@H]1C)OCO3 [TALAMPANEL]
ED50 (Mus musculus [1]): 8.6 mg/kg
Activity (Meriones unguiculatus [15]): 25%
Activity (Meriones unguiculatus [16]): 47%
Activity (Homo sapiens [17]): 26%
Activity (Homo sapiens [18]): 52%

O=C(O)[C@@H]1C[C@H]2C[C@@H](CCc3nn[nH]n3)CC[C@H]2CN1 [TEZAMPANEL ANHYDROUS]
IC50 [2]: 1.3 µM
Ki [2]: 0.68 µM
IC50 [3]: 28.1 µM
Kb [19]: 0.2 µM
Ki [20]: > 100 µM
Ki [21]: > 100 µM
ED50 (Mus musculus [22]): 2.9 mg/kg
Activity (Meriones unguiculatus [23]): 31%
Activity (Meriones unguiculatus [24]): 25%
Activity (Felis catus [25]): 18%
Activity (Felis catus [26]): 19%
Activity (Homo sapiens [27]): <= 58%
Activity (Homo sapiens [28]): 20%
Activity (Homo sapiens [29]): 15%
inhibition [30]: < 20%

O=c1[nH]c2cc(-n3ccnc3)c([N+](=O)[O-])cc2[nH]c1=O [YM-90K]
Ki [2]: 0.084 µM
Ki [3]: 2.2 µM
Ki (Glutamate NMDA receptor [4]): > 100 µM

O=C(O)Cn1c(=O)c(=O)[nH]c2cc([N+](=O)[O-])c(-n3ccnc3)cc21 [ZONAMPANEL]
Ki [2]: 0.096 µM
IC50 [3]: 4.6 µM
IC50 (Glutamate NMDA receptor [4]): > 100 µM
IC50 (Glutamate NMDA receptor [5]): > 100 µM
Activity (Rattus norvegicus [31]): 35%
Activity (Rattus norvegicus [32]): 45%
Activity (Rattus norvegicus [33]): 55%
IC50 [34]: 3 µM
IC50 [35]: 6.6 µM
IC50 [36]: 300 µM
